Laboratory results: paper PMC2386536 (The Journal of Endocrinology, 2008)

Legend:
[1] = system: ischaemia–reperfusion injury in the rat; assay: EPR free radical production from hearts after in vivo ischaemia–reperfusion; conditions: CP-H spin trap
In short: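 Hearts were excised after in vivo ischaemia–reperfusion (45 min/2 h) and perfused retrogradely with warmed, gassed Krebs–Henseleit. With the LCA snare re-tied, 10 μl of 10−1 M CP-H spin trap was injected above the heart and 500 μl perfusate (drops 6–11) collected, four times per heart and averaged. This was repeated with the snare released, then with 500 U SOD. Samples were incubated at 37 °C for 20 min and read by EPR.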

[2] = mean arterial blood pressure and heart rate during ischaemia–reperfusion; format: in vivo, rat; conditions: data not shown
In short: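 They were then dosed with test compound or vehicle for 5 days, with the last dose 2–3 h before surgery. Under pentobarbitone anaesthesia (60 mg/kg i.p.), MABP was recorded via a carotid artery cannula. The protocol was 20-min stabilisation, 45-min LCA occlusion, then 2-h reperfusion.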

[3] = system: ischaemia and reperfusion in the rabbit; conditions: in vivo; cited from earlier work

C[C@]12CC[C@@H]3c4ccc(O)cc4CC[C@H]3[C@@H]1CC[C@@H]2O [17βE2, 17β-oestradiol]
free radical production from the AAR compared with placebo/vehicle [1]: Significantly fewer free radicals
effect on MABP pattern and MABP at end of ischaemia or reperfusion [2]: did not have a significant effect

CCCc1c(-c2ccc(O)cc2)nn(-c2ccc(O)cc2)c1-c1ccc(O)cc1 [PPT, 4,4,4-4 propyl-(1H)-pyrazole 1,3,5-triyltrisphenol]
cardioprotection / infarct size [3]: reduced infarct size
